ChEMBL document CHEMBL4393692, “Thiazolidinone/thiazole based hybrids - New class of antitrypanosomal agents” (Eur J Med Chem, 2019)
Calls of active or inactive are those of the source. The rule behind the calls is not given here.

Tests used:
[1] = test system: Trypanosoma brucei brucei; test: Antitrypanosomal activity against bloodstream form of Trypanosoma brucei brucei 90-13 reduction in parasite growth after 72 hrs by resazurin dye based fluorescence assay; type: functional, organism-based; conditions: 90-13, 72 h
Procedure, shortened: (§1)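 Bloodstream parasites cultured in HMI9 with 10% FCS at 37°C under 5% CO2. Log-phase cells harvested at 3000xg, plated at 10^5 cells/ml with dilutions from 10 down to 0.625 µg/ml (DMSO stocks) for 72 h. Resazurin added at 45 µM final, fluorescence read after a further 4 h. Inhibition vs DMSO control. IC50 from dose-response curve, mean ± SD of three independent experiments.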

[2] = test system: Trypanosoma brucei brucei; test: Antitrypanosomal activity against bloodstream form of Trypanosoma brucei brucei 90-13 assessed as reduction in parasite growth at 10 ug/ml after 72 hrs by resazurin dye based fluorescence assay relative to control; type: functional; conditions: 90-13, 72 h
Procedure, shortened: (§2)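 Bloodstream forms grown in HMI9 + 10% FCS, 37°C, 5% CO2. Log-phase cells harvested at 3000xg and seeded at 10^5 cells/ml, exposed to test substance from DMSO stock at a single screening level of 10 or 1 µg/mL for 72 h. Resazurin added (final 45 µM), 4 h more, then fluorescence read. Growth inhibition expressed against DMSO control.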

[3] = test system: Trypanosoma brucei brucei; test: Antitrypanosomal activity against bloodstream form of Trypanosoma brucei brucei 90-13 reduction in parasite growth at 1 ug/ml after 72 hrs by resazurin dye based fluorescence assay relative to control; type: functional; conditions: for inhibition at 1 µg/mL: 90-13, 72 h; procedure, shortened: as §2
[4] = test system: Trypanosoma brucei gambiense; test: Antitrypanosomal activity against bloodstream form of Trypanosoma brucei gambiense Feo reduction in parasite growth after 72 hrs by resazurin dye based fluorescence assay; type: functional, organism-based; procedure, shortened: as §1
[5] = Cytotoxicity against human AB943 cells assessed as reduction in cell viability after 5 days resazurin dye based fluorescence assay; conditions: 120 h
Procedure, shortened: (§3)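 Human primary fibroblasts grown in RPMI with 25 mM HEPES pH 7.3 and 10% FCS, 37°C, 5% CO2. After trypsinisation, seeded at 5000 cells/well and incubated 24 h. Then washed and exposed to two-fold drug dilutions, final DMSO below 1%, for 5 days. Resazurin added, fluorescence read (ex 530/em 590 nm) after 4 h. Growth inhibition vs DMSO control. SI = IC50 fibroblast / IC50 T. b. gambiense.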

[6] = Selectivity index, ratio of IC50 for human AB943 cells to IC50 of bloodstream form of Trypanosoma brucei gambiense Feo; type: toxicity; conditions: read-out: Ratio IC50; procedure, shortened: as §3
[7] = Acute toxicity in ip dosed mouse by Litchfield-Wilcoxon method; type: organism-based; conditions: in vivo
Procedure, shortened: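 White male mice of 23-25 g; compounds dissolved in 0.9% NaCl saline with 1-2 drops Tween-80, stock prepared immediately before use. Single intraperitoneal injection at increasing doses within 100–1000 mg/kg, 4 or 5 dose levels with 6 animals per dose. LD50 derived by the Litchfield-Wilcoxon method.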

O=C(CC1S/C(=N\N=C\c2c(-c3ccccc3)[nH]c3ccccc23)NC1=O)Nc1ccc(Cl)cc1 (configuration not stated)
IC50 [1]: 9.16 µM

O=C(CC1S\C(=N/N=C/C=C/c2ccccc2)NC1=O)Nc1ccc([N+](=O)[O-])cc1 (configuration not stated)
inhibition at 10 µg/mL [2]: 56.1%
inhibition [3]: inactive

CC12CCC(C/C1=N/N=C1/NC(=O)C(CC(=O)c3ccc(F)cc3)S1)C2(C)C (configuration not stated)
inhibition at 10 µg/mL [2]: 42%
inhibition at 1 µg/mL [3]: 36.1%

O=C(O)CC1SC(N/N=C/C=C/c2ccccc2[N+](=O)[O-])=NC1=O (configuration not stated)
inhibition at 10 µg/mL [2]: 24.9%
inhibition at 1 µg/mL [3]: 3.28%

CC1CS(=O)(=O)CCN1/N=C/c1ccc([N+](=O)[O-])o1 (configuration not stated) [NIFURTIMOX]
IC50 [1]: 2.39 µM
IC50 [4]: 4.64 µM
IC50 [5]: 65.1 µM
selectivity ratio [6]: 14

O=C(CC1S\C(=N/N=C/C=C/c2ccccc2)NC1=O)c1ccc(F)cc1 (configuration not stated)
inhibition at 10 µg/mL [2]: 57.3%
inhibition at 1 µg/mL [3]: 38.7%

CC1S/C(=N\N=C\c2c(-c3ccccc3)[nH]c3ccccc23)NC1=O (configuration not stated)
IC50 [4]: 0.21 µM
IC50 [5]: 28.1 µM
selectivity ratio [6]: 130
LD50 [7]: 220 mg/kg

C=CCN1C(=O)C(CC(=O)c2ccc(F)cc2)S/C1=N\N=C\c1ccccc1 (configuration not stated)
inhibition at 10 µg/mL [2]: 14.7%
inhibition at 1 µg/mL [3]: 11.1%

O=C(CC1S/C(=N\N=C\c2ccco2)NC1=O)c1ccc2c(c1)CCCC2 (configuration not stated)
inhibition at 10 µg/mL [2]: 10.9%
inhibition at 1 µg/mL [3]: 9.82%

CC12CCC(C/C1=N/N=C1/NC(=O)C(CC(=O)Nc3ccc(Cl)cc3)S1)C2(C)C (configuration not stated)
inhibition at 10 µg/mL [2]: 97.8%
inhibition at 1 µg/mL [3]: 14.1%

N=C(N)c1ccc(OCCCCCOc2ccc(C(=N)N)cc2)cc1 [PENTAMIDINE]
IC50 [1]: 0.0014 µM
IC50 [4]: 0.0015 µM
IC50 [5]: 23.2 µM

O=C(O)CCCNC(=O)CC1S/C(=N\N=C\c2ccco2)NC1=O (configuration not stated)
inhibition at 10 µg/mL [2]: 10%
inhibition at 1 µg/mL [3]: 0.06%

COc1cc(/C=N/N=C2\SC(CC(=O)c3ccc(F)cc3)C(=O)N2c2ccc(O)cc2)ccc1OCC(=O)O (configuration not stated)
inhibition at 10 µg/mL [2]: 14.5%
inhibition at 1 µg/mL [3]: 15.1%

O=C1CS/C(=N\N=C\c2c(-c3ccc(Cl)cc3)[nH]c3ccccc23)N1
IC50 [4]: 3.93 µM
LD50 [7]: 270 mg/kg

O=C(CC1S/C(=N\N=C\c2c(-c3ccccc3)[nH]c3ccccc23)NC1=O)Nc1ccc(Br)cc1 (configuration not stated)
IC50 [1]: 7.86 µM

O=C(O)CC1S\C(=N/N=C/C(Cl)=C/c2ccc([N+](=O)[O-])cc2)N(c2ccc(O)cc2)C1=O (configuration not stated)
inhibition at 10 µg/mL [2]: 25%
inhibition at 1 µg/mL [3]: -1.57%

O=C(CC1S/C(=N\N=C2CCCCC2)NC1=O)c1ccc(F)cc1 (configuration not stated)
inhibition at 10 µg/mL [2]: 98.5%
inhibition at 1 µg/mL [3]: 8.16%

O=C(CC1S/C(=N\N=C\c2c(-c3ccccc3)[nH]c3ccccc23)NC1=O)c1ccc2c(c1)CCCC2 (configuration not stated)
IC50 [1]: 13.1 µM

CC(=O)OCCC1S/C(=N\N=C\c2c(-c3ccccc3)[nH]c3ccccc23)NC1=O (configuration not stated)
IC50 [1]: 0.06 µM
IC50 [4]: 0.23 µM
IC50 [5]: 20.9 µM
selectivity ratio [6]: 95
LD50 [7]: 200 mg/kg

O=C(O)CC1S/C(=N\N=C\c2c(-c3ccccc3)[nH]c3ccccc23)NC1=O (configuration not stated)
LD50 [7]: 240 mg/kg

CC1S/C(=N\N=C\c2c(-c3ccc(Cl)cc3)[nH]c3ccccc23)NC1=O (configuration not stated)
IC50 [4]: 2.22 µM
IC50 [5]: 5.22 µM
selectivity ratio [6]: 2
LD50 [7]: 310 mg/kg

O=C1N/C(=N/N=C/c2c(-c3ccccc3)[nH]c3ccccc23)SC1CCO (configuration not stated)
IC50 [1]: 0.17 µM

O=C1N/C(=N/N=C/c2c(-c3ccc(Cl)cc3)[nH]c3ccccc23)SC1CCO (configuration not stated)
IC50 [4]: 1.49 µM
IC50 [5]: 8.96 µM
selectivity ratio [6]: 7

O=C(CC1S\C(=N/N=C/C=C/c2ccccc2)N(Cc2ccco2)C1=O)Nc1cccc(C(F)(F)F)c1 (configuration not stated)
inhibition at 10 µg/mL [2]: 98.9%
inhibition at 1 µg/mL [3]: 5.06%

O=C(CC1S/C(=N\N=C\c2c(-c3ccccc3)[nH]c3ccccc23)NC1=O)c1ccc(F)cc1 (configuration not stated)
IC50 [1]: 10.6 µM

O=C(CC1S/C(=N\N=C2CCCCC2)NC1=O)Nc1ccc(F)cc1 (configuration not stated)
inhibition at 10 µg/mL [2]: -4.66%
inhibition at 1 µg/mL [3]: -4.65%

CCC1S/C(=N\N=C\c2c(-c3ccccc3)[nH]c3ccccc23)NC1=O (configuration not stated)
IC50 [1]: 0.03 µM
IC50 [4]: 0.11 µM
IC50 [5]: 24.8 µM
selectivity ratio [6]: 220
LD50 [7]: 220 mg/kg

O=[N+]([O-])c1ccc(-c2[nH]c3ccccc3c2/C=N/Nc2nc(-c3ccc(Br)cc3)cs2)cc1
IC50 [4]: 2.3 µM
IC50 [5]: > 96.5 µM
selectivity ratio [6]: > 40

O=C1CS/C(=N\N=C\c2c(-c3ccc(Cl)cc3)[nH]c3ccccc23)N1c1ccc(O)cc1
IC50 [4]: 0.82 µM
IC50 [5]: > 100 µM
selectivity ratio [6]: > 130

C=CCN1C(=O)C(CC(=O)c2ccc(F)cc2)S/C1=N\N=C\c1ccc(N(C)C)cc1 (configuration not stated)
inhibition at 10 µg/mL [2]: 14.7%
inhibition at 1 µg/mL [3]: 11.1%

O=C(O)CCCCCNC(=O)CC1S/C(=N\N=C\c2c(-c3ccccc3)[nH]c3ccccc23)NC1=O (configuration not stated)
IC50 [1]: 14 µM

O=C(CC1S\C(=N/N=C/C=C/c2ccccc2)NC1=O)c1ccc2c(c1)CCCC2 (configuration not stated)
inhibition at 10 µg/mL [2]: 53.2%
inhibition at 1 µg/mL [3]: 7.69%

CCc1nn2c(/C=N/N=c3\scc(-c4ccc([N+](=O)[O-])cc4)n3-c3ccc(O)cc3)c(-c3ccc(Br)cc3)nc2s1
IC50 [4]: 0.51 µM
IC50 [5]: > 70 µM
selectivity ratio [6]: > 150

O=C(O)CC1S/C(=N\N=C\c2c(-c3ccc(Cl)cc3)[nH]c3ccccc23)NC1=O (configuration not stated)
LD50 [7]: 290 mg/kg

O=C(CC1S/C(=N\N=C2CCCCC2)NC1=O)Nc1ccc([N+](=O)[O-])cc1 (configuration not stated)
inhibition at 10 µg/mL [2]: 44.9%
inhibition [3]: inactive

CCOC(=O)c1s/c(=N\N=C\c2c(-c3ccc([N+](=O)[O-])cc3)[nH]c3ccccc23)n(-c2ccc(O)cc2)c1C
IC50 [4]: 0.66 µM
IC50 [5]: 82.9 µM
selectivity ratio [6]: 127

C=CCSc1nn2c(/C=N/N=c3/[nH]c(C)c(C(=O)OCC)s3)c(-c3ccccc3)nc2s1
IC50 [4]: 0.652 µM
IC50 [5]: 4.33 µM
selectivity ratio [6]: 7

O=C(CC1S/C(=N\N=C\c2c(-c3ccccc3)[nH]c3ccccc23)NC1=O)c1ccccc1 (configuration not stated)
IC50 [1]: 7.73 µM
IC50 [4]: 2.82 µM

CCC1S/C(=N\N=C\c2c(-c3ccc(Cl)cc3)[nH]c3ccccc23)N(c2ccc(O)cc2)C1=O (configuration not stated)
IC50 [4]: 0.86 µM
IC50 [5]: 85.9 µM
selectivity ratio [6]: 100
LD50 [7]: 330 mg/kg

CC12CCC(C/C1=N/N=C1/NC(=O)C(CC(=O)Nc3ccc(Br)cc3)S1)C2(C)C (configuration not stated)
inhibition at 10 µg/mL [2]: 97%
inhibition [3]: inactive

O=C1CS/C(=N\N=C\c2c(-c3ccccc3)[nH]c3ccccc23)N1
IC50 [4]: 0.23 µM
IC50 [5]: 13.2 µM
selectivity ratio [6]: 57

CCOC(=O)c1ccc(NC(=O)CC2S/C(=N\N=C\c3c(-c4ccccc4)[nH]c4ccccc34)NC2=O)cc1 (configuration not stated)
IC50 [1]: 6.86 µM

Cc1ccc(NC(=O)CC2S/C(=N\N=C3\CC4CCC3(C)C4(C)C)NC2=O)cc1 (configuration not stated)
inhibition at 10 µg/mL [2]: 30%
inhibition at 1 µg/mL [3]: 4.18%

O=C(CC1S\C(=N/N=C/C=C/c2ccccc2)N(c2ccc(O)cc2)C1=O)Nc1ccc(F)cc1 (configuration not stated)
inhibition at 10 µg/mL [2]: -8.23%
inhibition at 1 µg/mL [3]: 1.18%

O=C(O)CCNC(=O)CC1S/C(=N\N=C\c2c(-c3ccccc3)[nH]c3ccccc23)NC1=O (configuration not stated)
IC50 [1]: 34.8 µM
